Measurements published in ChEMBL document CHEMBL3861972, “Actinomadurol, an Antibacterial Norditerpenoid from a Rare Actinomycete, Actinomadura sp. KC 191” (J Nat Prod, 2016).
Converted amounts (≈) assume the structure as drawn.

How the values were obtained:
Staphylococcus aureus = assay: Antibacterial activity against Staphylococcus aureus ATCC 6538p after 24 hrs by serial two fold dilution method; assay type: functional
Method in brief: (§1)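 Broth microdilution MIC. Bacteria grown overnight in LB broth at 37 °C, harvested by centrifugation and washed twice in sterile distilled water. Compound DMSO stocks were diluted in Standard method broth to give serial 2-fold dilutions from 100 to […] μg/mL. About 10^5 cfu/mL of test bacteria were added per well, and plates were incubated 24 h at 37 °C.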

Bacillus spizizenii = assay: Antibacterial activity against Bacillus subtilis ATCC 6633 after 24 hrs by serial two fold dilution method; assay type: functional; settings: ATCC 6633, 24 h; method in brief: as §1
Kocuria rhizophila = assay: Antibacterial activity against Kocuria rhizophila NBRC 12708 after 24 hrs by serial two fold dilution method; assay type: functional; settings: NBRC 12708, 24 h; method in brief: as §1
Proteus hauseri = assay: Antibacterial activity against Proteus hauseri NBRC 3851 after 24 hrs by serial two fold dilution method; assay type: functional; settings: NBRC 3851, 24 h; method in brief: as §1
[1] = Antibacterial activity against Salmonella enterica ATCC 14028 after 24 hrs by serial two fold dilution method; assay type: functional; settings: ATCC 14028, 24 h; method in brief: as §1
Escherichia coli = assay: Antibacterial activity against Escherichia coli ATCC 25922 after 24 hrs by serial two fold dilution method; assay type: functional; settings: ATCC 25922, 24 h; method in brief: as §1
Aspergillus fumigatus = assay: Antifungal activity against Aspergillus fumigatus; assay type: functional
[2] = Antifungal activity against Trichophyton rubrum; assay type: functional
[3] = Antifungal activity against Trichophyton mentagrophytes; assay type: functional
[4] = Growth inhibition of human A549 cells; assay type: functional, cell-based
[5] = Growth inhibition of human HCT116 cells; assay type: functional, cell-based; settings: HCT-116
[6] = Growth inhibition of human SNU638 cells; assay type: functional, cell-based; settings: SNU-638
[7] = Growth inhibition of human SKHEP1 cells; assay type: functional, cell-based; settings: SK-HEP1
[8] = Growth inhibition of human MDA-MB-231 cells; assay type: functional, cell-based
[9] = Growth inhibition of human K562 cells; assay type: functional, cell-based
Candida albicans = assay: Antifungal activity against Candida albicans; assay type: functional

| MIC (Staphylococcus aureus) | MIC (Bacillus spizizenii) | MIC (Kocuria rhizophila) | MIC (Proteus hauseri) | MIC [1] | MIC (Escherichia coli) | MIC (Aspergillus fumigatus) | MIC [2] | MIC [3] | MIC (Candida albicans) | SMILES | IC50 [4] | IC50 [5] | IC50 [6] | IC50 [7] | IC50 [8] | IC50 [9] |
| --- | --- | --- | --- | --- | --- | --- | --- | --- | --- | --- | --- | --- | --- | --- | --- | --- |
| > 100 µg/mL | > 100 µg/mL | > 100 µg/mL | > 100 µg/mL | > 100 µg/mL | > 100 µg/mL | > 100 µg/mL | > 100 µg/mL | > 100 µg/mL | > 100 µg/mL | C=C[C@]1(C)CCC2=C(C1)C(=O)C[C@H]1C(CO)=CC(=O)[C@@H](O)[C@]21C | > 100 µg/mL | > 100 µg/mL | > 100 µg/mL | > 100 µg/mL | > 100 µg/mL | > 100 µg/mL |
| 0.78 µg/mL (≈ 2.45 µM) | 1.56 µg/mL (≈ 4.9 µM) | 0.39 µg/mL (≈ 1.22 µM) | 0.78 µg/mL (≈ 2.45 µM) | 3.12 µg/mL (≈ 9.8 µM) | > 100 µg/mL | > 100 µg/mL | > 100 µg/mL | > 100 µg/mL | > 100 µg/mL | C=C[C@]1(C)CCC2=C(C1)[C@H](O)C[C@H]1C(CO)=CC(=O)[C@@H](O)[C@]21C | > 100 µg/mL | > 100 µg/mL | > 100 µg/mL | > 100 µg/mL | > 100 µg/mL | > 100 µg/mL |

| SMILES | MIC (Staphylococcus aureus) | MIC (Bacillus spizizenii) | MIC (Kocuria rhizophila) | MIC (Proteus hauseri) | MIC [1] | MIC (Escherichia coli) | MIC (Aspergillus fumigatus) | MIC [2] | MIC [3] | MIC (Candida albicans) | IC50 [4] | IC50 [5] | IC50 [6] | IC50 [7] | IC50 [8] | IC50 [9] |
| --- | --- | --- | --- | --- | --- | --- | --- | --- | --- | --- | --- | --- | --- | --- | --- | --- |
| CC1(C)S[C@@H]2[C@H](NC(=O)[C@H](N)c3ccccc3)C(=O)N2[C@H]1C(=O)O [AMPICILLIN] | 3.12 µg/mL (≈ 8.93 µM) | 1.56 µg/mL (≈ 4.46 µM) | 0.79 µg/mL (≈ 2.26 µM) | 1.56 µg/mL (≈ 4.46 µM) | 3.12 µg/mL (≈ 8.93 µM) | 6.25 µg/mL (≈ 17.9 µM) | – | – | – | – | – | – | – | – | – | – |
